# Calls of active or inactive are those of the source. The calls are words filed in the database; no cut-off is given here.
# Tests used:
# [1] = molecular target: Epidermal growth factor receptor (Homo sapiens) (UniProt P00533); assay: Inhibition of recombinant human EGFR (696 to end residues) at 10 uM using poly(Glu, Tyr) 4:1 as substrate measured after 40 mins in presence of [gamma33P]ATP by scintillation counting method
# [2] = molecular target: Phosphatidylinositol 4-phosphate 3-kinase C2 domain-containing subunit alpha (Homo sapiens) (UniProt O00443); assay: Inhibition of recombinant human PI3KC2alpha (299 to end residues) at 10 uM using phosphatidylinositol as substrate measured after 40 mins by HTRF assay
# [3] = molecular target: Cyclin-Y/Cyclin-dependent kinase 16 (Homo sapiens) (UniProt Q00536+Q8ND76); assay: Inhibition of recombinant full length human CDK16/cyclinY at 10 uM using PKSPKARKKL as substrate measured after 120 mins in presence of [gamma33P]ATP by scintillation counting method; type: protein-complex assay
# [4] = molecular target: Eukaryotic translation initiation factor 2-alpha kinase 1 (Homo sapiens) (UniProt Q9BQI3); assay: Inhibition of recombinant human HRI (140 to end residues) at 10 uM using RSRSRSRSRSRSRSR as substrate measured after 120 mins in presence of [gamma33P]ATP by scintillation counting method
# Sequence of Eukaryotic translation initiation factor 2-alpha kinase 1 (Homo sapiens) (Q9BQI3 whole entry): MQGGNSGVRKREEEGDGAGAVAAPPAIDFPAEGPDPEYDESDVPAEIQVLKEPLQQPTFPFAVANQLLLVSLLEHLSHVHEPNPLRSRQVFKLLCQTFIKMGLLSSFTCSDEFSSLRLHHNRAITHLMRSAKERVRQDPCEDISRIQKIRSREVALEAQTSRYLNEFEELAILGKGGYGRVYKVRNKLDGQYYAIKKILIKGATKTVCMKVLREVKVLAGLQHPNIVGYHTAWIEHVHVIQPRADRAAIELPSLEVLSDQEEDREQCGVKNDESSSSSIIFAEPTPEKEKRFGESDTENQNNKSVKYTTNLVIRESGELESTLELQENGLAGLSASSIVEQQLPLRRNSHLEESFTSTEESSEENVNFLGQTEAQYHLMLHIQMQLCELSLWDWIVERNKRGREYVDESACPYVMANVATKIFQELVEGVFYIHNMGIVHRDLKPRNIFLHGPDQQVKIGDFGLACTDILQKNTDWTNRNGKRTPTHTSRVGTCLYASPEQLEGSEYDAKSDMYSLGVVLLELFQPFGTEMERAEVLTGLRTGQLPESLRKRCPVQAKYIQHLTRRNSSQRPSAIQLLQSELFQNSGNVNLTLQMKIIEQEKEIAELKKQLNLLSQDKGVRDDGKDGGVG
# [5] = molecular target: Tyrosine-protein kinase receptor TYRO3 (Homo sapiens) (UniProt Q06418); assay: Inhibition of human RSE (451 to end residues) using KVEKIGEGTYGVVYK as substrate measured after 40 mins in presence of [gamma33P]ATP by scintillation counting method
# Procedure, shortened: (§1)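 Kinase panel of 422 kinases screened by Eurofins KinaseProfiler at a single test-compound concentration of 10 µM.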
# [6] = molecular target: Cytoplasmic tyrosine-protein kinase BMX (Homo sapiens) (UniProt P51813); assay: Inhibition of full-length recombinant human BMX at 10 uM using poly(Glu, Tyr) 4:1 as substrate measured after 40 mins in presence of [gamma33P]ATP by scintillation counting method; procedure, shortened: as §1
# [7] = molecular target: Mitogen-activated protein kinase kinase kinase kinase 3 (Homo sapiens) (UniProt Q8IVH8); assay: Inhibition of recombinant human MAP4K3 (1 to 291 residues) at 10 uM using RLGRDKYKTLRQIRQ as substrate measured after 40 mins in presence of [gamma33P]ATP by scintillation counting method
# [8] = molecular target: Serine/threonine-protein kinase Nek7 (Homo sapiens) (UniProt Q8TDX7); assay: Inhibition of recombinant human NEK7 (2 to end residues) at 10 uM using FLAKSFGSPNRAYKK as substrate measured after 40 mins in presence of [gamma33P]ATP by scintillation counting method
# Sequence of Serine/threonine-protein kinase Nek7 (Homo sapiens) (Q8TDX7 whole entry, looked up, the tested form may be a part): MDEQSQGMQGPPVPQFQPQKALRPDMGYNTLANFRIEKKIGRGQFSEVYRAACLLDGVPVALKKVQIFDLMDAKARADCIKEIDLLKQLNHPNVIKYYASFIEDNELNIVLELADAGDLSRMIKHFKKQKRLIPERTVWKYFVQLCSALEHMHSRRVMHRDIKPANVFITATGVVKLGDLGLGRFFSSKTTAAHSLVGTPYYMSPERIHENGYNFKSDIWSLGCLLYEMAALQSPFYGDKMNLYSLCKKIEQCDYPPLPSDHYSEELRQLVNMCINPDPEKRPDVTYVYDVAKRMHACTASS
# [9] = molecular target: Nucleosome-remodeling factor subunit BPTF (Homo sapiens, UniProt Q12830); assay: Binding affinity to human partial length FALZ (S2791 to H2911 residues) expressed in bacterial expression system at 1 uM by BROMOscan assay
# Procedure, shortened: (§2)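 BROMOscan bromodomain cross-screen run by an outside service, compound at 1 µM against 32 recombinant bromodomains. Binding given as percent of control.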
# [10] = system: Proto-oncogene tyrosine-protein kinase receptor Ret (Homo sapiens), P07949 [V804L]; assay: Inhibition of human Ret V804L mutant (658 to end residues) using KKKSPGEYVNIEFG as substrate measured after 40 mins in presence of [gamma33P]ATP by scintillation counting method; procedure, shortened: as §1
# [11] = system: Receptor-type tyrosine-protein kinase FLT3 (Homo sapiens), P36888 [D835Y]; assay: Inhibition of recombinant human Flt3 D835Y mutant (564 to end residues) at 10 uM using EAIYAAPFAKKK as substrate measured after 40 mins in presence of [gamma33P]ATP by scintillation counting method
# [12] = system: Tyrosine-protein kinase BTK (Homo sapiens), Q06187 [R28H]; assay: Inhibition of full-length recombinant human BTK R28H mutant at 10 uM using LSNLYHQGKFLQTFCGSPLYRRR as substrate measured after 40 mins in presence of [gamma33P]ATP by scintillation counting method; procedure, shortened: as §1
# [13] = molecular target: Serine/threonine-protein kinase SIK1 (Homo sapiens) (UniProt P57059); assay: Inhibition of human SIK (1 to 281 residues) using AMARAASAAALARRR as substrate measured after 40 mins in presence of [gamma33P]ATP by scintillation counting method; procedure, shortened: as §1
# [14] = molecular target: Histone acetyltransferase p300 (Homo sapiens) (UniProt Q09472); assay: Binding affinity to human partial length EP300 (A1040 to G1161 residues) expressed in bacterial expression system at 1 uM by BROMOscan assay; procedure, shortened: as §2
# [15] = molecular target: Chromatin remodeling regulator CECR2 (Homo sapiens) (UniProt Q9BXF3); assay: Binding affinity to human partial length CECR2 (P423 to D543 residues) expressed in bacterial expression system at 1 uM by BROMOscan assay; procedure, shortened: as §2
# [16] = molecular target: Serine/threonine-protein kinase PLK2 (Homo sapiens) (UniProt Q9NYY3); assay: Inhibition of human Snk (65 to 409 residues) using casein as substrate measured after 40 mins in presence of [gamma33P]ATP by scintillation counting method; procedure, shortened: as §1
# Sequence of Serine/threonine-protein kinase PLK2 (Homo sapiens) (Q9NYY3 whole entry, looked up, the tested form may be a part): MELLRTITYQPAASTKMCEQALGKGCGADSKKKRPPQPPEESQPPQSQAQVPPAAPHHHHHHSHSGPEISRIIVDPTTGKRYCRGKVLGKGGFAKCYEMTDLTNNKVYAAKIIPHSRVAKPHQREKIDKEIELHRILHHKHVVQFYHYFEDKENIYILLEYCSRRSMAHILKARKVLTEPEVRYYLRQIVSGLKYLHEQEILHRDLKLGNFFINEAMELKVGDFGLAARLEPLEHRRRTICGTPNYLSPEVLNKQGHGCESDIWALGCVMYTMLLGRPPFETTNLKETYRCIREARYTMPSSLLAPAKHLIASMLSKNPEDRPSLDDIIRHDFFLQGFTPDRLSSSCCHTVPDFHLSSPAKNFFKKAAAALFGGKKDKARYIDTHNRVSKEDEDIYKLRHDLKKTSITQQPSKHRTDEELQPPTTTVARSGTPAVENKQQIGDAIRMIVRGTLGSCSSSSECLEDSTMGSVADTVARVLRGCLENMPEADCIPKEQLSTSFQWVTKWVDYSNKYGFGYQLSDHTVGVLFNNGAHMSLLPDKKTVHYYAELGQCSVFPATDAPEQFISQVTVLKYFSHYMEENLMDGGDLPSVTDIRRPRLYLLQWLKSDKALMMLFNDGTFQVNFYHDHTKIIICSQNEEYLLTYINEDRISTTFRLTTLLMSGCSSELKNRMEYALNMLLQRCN
# [17] = molecular target: Serine/threonine-protein kinase PAK 3 (Homo sapiens) (UniProt O75914); assay: Inhibition of recombinant full-length human PAK3 at 10 uM using RRRLSFAEPG as substrate measured after 40 mins in presence of [gamma33P]ATP by scintillation counting method
# [18] = molecular target: Mast/stem cell growth factor receptor Kit (Homo sapiens) (UniProt P10721); assay: Inhibition of recombinant human c-Kit (544 to end residues) at 10 uM using poly(Glu, Tyr) 4:1 as substrate measured after 40 mins in presence of [gamma33P]ATP by scintillation counting method
# [19] = molecular target: Receptor tyrosine-protein kinase erbB-4 (Homo sapiens) (UniProt Q15303); assay: Inhibition of recombinant human ErbB4 (706 to 991 residues) at 10 uM using poly (Glu, Tyr) 4:1 as substrate measured after 40 mins in presence of [gamma33P]ATP by scintillation counting method
# Sequence of Receptor tyrosine-protein kinase erbB-4 (Homo sapiens) (Q15303 whole entry, the tested form may be a part): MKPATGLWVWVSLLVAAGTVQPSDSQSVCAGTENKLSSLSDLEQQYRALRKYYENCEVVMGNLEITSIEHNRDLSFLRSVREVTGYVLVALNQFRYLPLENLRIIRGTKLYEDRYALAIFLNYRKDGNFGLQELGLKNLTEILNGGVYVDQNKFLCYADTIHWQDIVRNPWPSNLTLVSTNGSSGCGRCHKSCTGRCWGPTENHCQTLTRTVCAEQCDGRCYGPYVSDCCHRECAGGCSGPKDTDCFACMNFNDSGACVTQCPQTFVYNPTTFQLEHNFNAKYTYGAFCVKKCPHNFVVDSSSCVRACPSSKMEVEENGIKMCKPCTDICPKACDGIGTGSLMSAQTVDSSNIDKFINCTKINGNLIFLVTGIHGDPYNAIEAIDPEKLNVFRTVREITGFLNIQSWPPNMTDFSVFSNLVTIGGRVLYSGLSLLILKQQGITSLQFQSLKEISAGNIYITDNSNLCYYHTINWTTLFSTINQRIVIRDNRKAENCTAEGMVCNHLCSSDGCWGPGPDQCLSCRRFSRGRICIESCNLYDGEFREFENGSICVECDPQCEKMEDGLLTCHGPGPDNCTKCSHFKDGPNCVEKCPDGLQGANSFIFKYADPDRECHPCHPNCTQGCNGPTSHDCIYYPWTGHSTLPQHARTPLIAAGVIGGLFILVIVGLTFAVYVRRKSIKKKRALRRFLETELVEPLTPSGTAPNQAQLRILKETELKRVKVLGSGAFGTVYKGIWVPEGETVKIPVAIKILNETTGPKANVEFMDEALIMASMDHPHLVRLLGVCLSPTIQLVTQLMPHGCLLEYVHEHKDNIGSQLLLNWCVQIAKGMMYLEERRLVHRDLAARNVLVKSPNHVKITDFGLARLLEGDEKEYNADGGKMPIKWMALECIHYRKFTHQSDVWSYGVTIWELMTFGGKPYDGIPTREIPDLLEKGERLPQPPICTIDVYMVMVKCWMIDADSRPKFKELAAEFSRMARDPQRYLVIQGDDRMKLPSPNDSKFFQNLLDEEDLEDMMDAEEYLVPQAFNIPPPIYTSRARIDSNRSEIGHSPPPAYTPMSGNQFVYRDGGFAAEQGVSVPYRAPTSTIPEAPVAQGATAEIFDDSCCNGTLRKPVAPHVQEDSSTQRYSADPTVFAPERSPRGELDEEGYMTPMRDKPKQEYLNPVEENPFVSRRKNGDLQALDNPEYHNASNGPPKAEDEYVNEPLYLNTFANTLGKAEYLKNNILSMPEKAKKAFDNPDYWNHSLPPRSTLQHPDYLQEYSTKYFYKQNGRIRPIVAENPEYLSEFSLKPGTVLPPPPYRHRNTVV
# [20] = molecular target: Serine/threonine-protein kinase Nek6 (Homo sapiens) (UniProt Q9HC98); assay: Inhibition of recombinant human NEK6 (2 to end residues) at 10 uM using FLAKSFGSPNRAYKK as substrate measured after 40 mins in presence of [gamma33P]ATP by scintillation counting method
# Sequence of Serine/threonine-protein kinase Nek6 (Homo sapiens) (Q9HC98 whole entry): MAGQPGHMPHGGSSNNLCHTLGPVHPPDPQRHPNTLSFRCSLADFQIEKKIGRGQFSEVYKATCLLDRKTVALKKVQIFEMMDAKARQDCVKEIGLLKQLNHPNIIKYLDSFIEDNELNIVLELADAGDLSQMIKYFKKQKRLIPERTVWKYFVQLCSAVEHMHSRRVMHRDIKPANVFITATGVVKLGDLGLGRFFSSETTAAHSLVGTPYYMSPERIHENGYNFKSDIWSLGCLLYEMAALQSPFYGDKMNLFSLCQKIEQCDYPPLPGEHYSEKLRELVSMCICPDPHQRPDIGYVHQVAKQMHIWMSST
# [21] = molecular target: Wee1-like protein kinase 2 (Homo sapiens) (UniProt P0C1S8); assay: Inhibition of recombinant full-length human WEE1b at 10 uM using LSNLYHQGKFLQTFCGSPLYRRR as substrate measured after 120 mins in presence of [gamma33P]ATP by scintillation counting method
# [22] = molecular target: Histone acetyltransferase KAT2B (Homo sapiens, UniProt Q92831); assay: Inhibition of biotinylated peptide binding to human GST-tagged PCAF bromodomain expressed in Escherichia coli Rosetta (DE3) measured after 15 hrs by HTRF assay
# [23] = molecular target: Tyrosine-protein kinase Yes (Homo sapiens) (UniProt P07947); assay: Inhibition of recombinant full-length human Yes at 10 uM using poly(Glu, Tyr) 4:1 as substrate measured after 40 mins in presence of [gamma33P]ATP by scintillation counting method
# Sequence of Tyrosine-protein kinase Yes (Homo sapiens) (P07947 2-543 limits assumed): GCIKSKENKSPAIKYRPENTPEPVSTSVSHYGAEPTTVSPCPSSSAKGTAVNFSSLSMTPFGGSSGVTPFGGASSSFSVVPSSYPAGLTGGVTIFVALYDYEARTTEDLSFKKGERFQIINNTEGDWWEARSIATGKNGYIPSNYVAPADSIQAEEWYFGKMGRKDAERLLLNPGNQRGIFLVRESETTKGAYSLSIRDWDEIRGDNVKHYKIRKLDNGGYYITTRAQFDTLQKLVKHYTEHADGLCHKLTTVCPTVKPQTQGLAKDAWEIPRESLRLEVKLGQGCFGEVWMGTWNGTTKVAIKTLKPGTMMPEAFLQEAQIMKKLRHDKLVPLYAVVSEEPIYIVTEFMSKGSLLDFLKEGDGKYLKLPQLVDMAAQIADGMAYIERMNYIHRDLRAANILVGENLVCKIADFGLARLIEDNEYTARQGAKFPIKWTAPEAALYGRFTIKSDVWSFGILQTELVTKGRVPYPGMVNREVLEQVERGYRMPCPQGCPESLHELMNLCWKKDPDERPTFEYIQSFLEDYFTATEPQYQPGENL
# Sequence of Epidermal growth factor receptor (Homo sapiens) (P00533 whole entry, the tested form may be a part): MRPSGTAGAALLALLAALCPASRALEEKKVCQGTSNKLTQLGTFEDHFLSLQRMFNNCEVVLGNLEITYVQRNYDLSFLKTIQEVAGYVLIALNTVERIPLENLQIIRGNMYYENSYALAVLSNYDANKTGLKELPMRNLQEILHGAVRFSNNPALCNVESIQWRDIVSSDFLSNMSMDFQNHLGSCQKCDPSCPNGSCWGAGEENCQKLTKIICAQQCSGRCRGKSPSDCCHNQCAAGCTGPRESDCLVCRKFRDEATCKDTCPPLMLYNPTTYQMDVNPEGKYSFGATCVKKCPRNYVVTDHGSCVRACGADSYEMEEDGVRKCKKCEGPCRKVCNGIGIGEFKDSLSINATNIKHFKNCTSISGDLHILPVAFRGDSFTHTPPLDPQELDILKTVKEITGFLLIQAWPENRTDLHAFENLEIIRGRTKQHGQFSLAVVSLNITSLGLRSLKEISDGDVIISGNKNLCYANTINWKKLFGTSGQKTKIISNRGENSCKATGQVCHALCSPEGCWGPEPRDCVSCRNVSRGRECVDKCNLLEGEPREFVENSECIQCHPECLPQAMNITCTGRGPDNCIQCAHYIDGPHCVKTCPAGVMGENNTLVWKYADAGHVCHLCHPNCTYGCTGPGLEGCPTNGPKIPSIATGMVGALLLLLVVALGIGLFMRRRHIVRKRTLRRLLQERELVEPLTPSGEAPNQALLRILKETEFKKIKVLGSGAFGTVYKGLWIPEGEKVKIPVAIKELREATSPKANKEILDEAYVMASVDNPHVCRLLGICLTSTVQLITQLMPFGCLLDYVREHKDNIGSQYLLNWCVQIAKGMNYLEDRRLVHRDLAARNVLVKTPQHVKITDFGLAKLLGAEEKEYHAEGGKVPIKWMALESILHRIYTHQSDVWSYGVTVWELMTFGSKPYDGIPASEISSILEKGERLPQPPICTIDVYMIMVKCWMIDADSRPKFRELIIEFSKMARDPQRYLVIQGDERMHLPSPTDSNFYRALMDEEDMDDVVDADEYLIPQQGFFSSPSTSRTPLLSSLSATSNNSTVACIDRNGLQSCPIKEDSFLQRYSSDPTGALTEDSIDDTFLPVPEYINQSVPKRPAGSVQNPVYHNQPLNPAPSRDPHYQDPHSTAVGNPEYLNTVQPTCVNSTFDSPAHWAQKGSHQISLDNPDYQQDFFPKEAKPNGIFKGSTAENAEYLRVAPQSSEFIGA
smiles,measurement,setting,value
CN1C[C@H](Nc2nc3cc[nH]c3c(=O)n2C)C[C@H](c2ccc3c(c2)OCCO3)C1,inhibition,[1],inactive
same,inhibition,[2],inactive
same,inhibition,[3],inactive
same,inhibition,[4],inactive
same,inhibition,[5],inactive
same,inhibition,[6],inactive
same,inhibition,[7],inactive
same,inhibition,[8],inactive
same,Activity,[9],Active
same,inhibition,[10],inactive
same,inhibition,[11],inactive
same,inhibition,[12],inactive
same,inhibition,[13],inactive
same,Activity,[14],inactive
same,Activity,[15],Active
same,inhibition,[16],inactive
same,inhibition,[17],inactive
same,inhibition,[18],inactive
same,inhibition,[19],inactive
same,inhibition,[20],inactive
same,inhibition,[21],inactive
same,IC50,[22],7 nM
same,inhibition,[23],inactive

# From ChEMBL document CHEMBL4350961, “Discovery of Pyrrolo[3,2- d]pyrimidin-4-one Derivatives as a New Class of Potent and Cell-Active Inhibitors of P300/CBP-Associated Factor Bromodomain” (J Med Chem, 2019)
